# High-throughput results deposited in PubChem by several laboratories.
# Sampled rows, rich in hits. Any-hit rate of the full collection: about 1.8%.
# beta cell repl: induces beta-cell replication in MIN6 cells. AID 2380. MIN6 cells proliferation, ATPlite luminescence, 48 h; cells starved in 0.2% serum; 100% = growth in 10% serum. proliferation, % at 10 µM. 330,000 compounds, 0.29% hits;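 active = compounds whose signal lies at least 3.5 SD above the mean of all wells on their plate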;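 note: 0% = DMSO-treated cells in low-serum medium and 100% = 10% serum control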
# MsrA act: activates bovine MsrA enzyme; purified bovine MsrA, absorbance read-out; activation, % at 10.6 µM; 360,000 compounds, 0.3% hits; AID 602163; in the data active = activation above about 7.5%;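 note: 0% = vehicle and 100% = reference activator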
# MsrA inhibitor: inhibitors of bovine MsrA | inhibition, % at 15.5 µM | 360,000 compounds, 0.75% hits | purified bovine MsrA, absorbance read-out; in the data active = inhibition above about 4.5%;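 note: 0% = vehicle wells with enzyme and 100% = reference inhibitor wells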
# SKN-1 block: inhibitors of C. elegans SKN-1 | AID 624304 | inhibition, % at 21.8 µM | 360,000 compounds, 0.49% hits | C. elegans VP596 Pgst-4::GFP/RFP ratio, acrylamide-induced, 24 h;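 active = interference check ratio from 0.5 to 1.5 plus GFP to RFP signal ratio inhibition reaching or exceeding a fixed threshold, cut at about 30% in these data, passing the limit was not always enough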
# MT1-MMP act inh: blocks activation of human MT1-MMP; P50281; HT1080 RFP-PRO-GFP cells, GFP/RFP ratio fluorescence, overnight; percent of plate control window, DMSO zero; GFP/RFP ratio change, % at 20 µM; 360,000 compounds, 0.061% hits; AID 651647;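 active = GFP/RFP ratio change of at least 30% with cell ATP level not reduced by more than half and red fluorescence within 50% of control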
#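 Test system: HT1080 RFP-PRO-GFP cells; Benchmarks: DMSO and RFP-L50D-GFP cell wells; Timing: cells overnight before dosing, compound overnight, 37 °C, 5% CO2; Compound: one 20 µM compound dose with 1% DMSO; Read-out: GFP/RFP fluorescence ratio.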
# DAGLB inh: blocks human DAGLB lipase activity. inhibition, % at 5.17 µM. 340,000 compounds, 0.059% hits. Q8NCG7. HEK293T DAGLB membrane lysate, EnzChek fluorogenic substrate; in the data active = inhibition above about 34%;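 note: 0% = enzyme with vehicle and 100% = wells lacking enzyme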
# Target sequence (Q8NCG7 whole entry, looked up): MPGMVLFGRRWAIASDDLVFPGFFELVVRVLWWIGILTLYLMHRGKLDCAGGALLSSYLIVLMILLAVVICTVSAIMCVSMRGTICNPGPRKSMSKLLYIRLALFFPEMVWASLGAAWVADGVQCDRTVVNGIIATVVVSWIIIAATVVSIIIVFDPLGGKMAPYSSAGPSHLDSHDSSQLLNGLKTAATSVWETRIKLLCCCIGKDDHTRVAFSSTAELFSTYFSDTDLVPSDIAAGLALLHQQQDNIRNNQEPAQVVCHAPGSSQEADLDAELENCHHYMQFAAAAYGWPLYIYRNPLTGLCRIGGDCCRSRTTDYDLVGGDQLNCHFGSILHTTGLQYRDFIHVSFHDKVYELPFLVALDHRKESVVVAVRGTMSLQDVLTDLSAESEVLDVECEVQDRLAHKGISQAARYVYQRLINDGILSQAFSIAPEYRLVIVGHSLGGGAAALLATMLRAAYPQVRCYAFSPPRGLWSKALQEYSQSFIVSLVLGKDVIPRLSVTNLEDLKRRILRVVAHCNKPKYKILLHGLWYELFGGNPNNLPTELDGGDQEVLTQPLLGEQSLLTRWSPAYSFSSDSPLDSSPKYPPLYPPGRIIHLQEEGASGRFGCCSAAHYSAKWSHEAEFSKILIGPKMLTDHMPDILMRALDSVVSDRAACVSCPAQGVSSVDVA
# Starred values were filed as active, the others as inactive; . = not tested or not shown.
SMILES,beta cell repl,MsrA act,MsrA inhibitor,SKN-1 block,MT1-MMP act inh,DAGLB inh
O=C(N/N=C/c1ccc(N2CCOCC2)cc1)C1COc2ccccc2O1 (stereo not drawn),-2,-5,3,-4,-10,2
CN1/C(=C\C(=S)NC(=O)c2ccccc2Cl)C(C)(C)c2ccccc21,-3,-8,1,53,53,15
O=CN1CCc2scc[n+]2-c2ccccc21,0,0,-1,36*,-3,1
Oc1[nH]c2ccc(Br)cc2c1N=NC(=S)Nc1ccc(F)cc1,-6,-2,1,12,11,14
COc1ccccc1C(=O)Nc1ccc(Br)cc1C,-3,-3,2,54*,-8,-6
CN(C)c1ccc(C(C(=O)NCC2CCCO2)N(Cc2ccccc2)C(=O)c2snc(C(N)=O)c2N)cc1 (stereo not drawn),8.8*,-1,0,26,-3,1
COc1ccc(OC)c(C(=O)C2COC(=O)C2)c1 (stereo not drawn),1,2,0,37*,14,-2
N#C/C(=N/Nc1ccc(OC(F)(F)F)cc1)C(N)=S,-4,-5,0,54*,-28,11
COc1ccc(-c2nnc(-c3ccc(N(C)C)cc3)o2)cc1,-2,-8,1,5,1,-1
COc1cccc(C(CC2=CCCCC2)NC(=O)C(F)(F)F)c1 (stereo not drawn),.,.,0,.,.,.
O=C(Nc1cccc(C(F)(F)F)c1)c1cccc(NS(=O)(=O)c2ccc(Br)c(C(=O)O)c2)c1,-3,-1,0,2,-1,2
CCCC1=NN2C(=N)/C(=C\c3ccc(SCc4ccco4)o3)C(=O)N=C2S1,-2,1,.,44*,-66,14
Cc1noc(C)c1S(=O)(=O)N(C)C[C@@H]1OCc2cn(nn2)CCCC(=O)N([C@H](C)CO)C[C@H]1C,.,.,1,.,.,.
COc1ccccc1N=Nc1c(C)n[nH]c1C,3,-3,4.6*,21,1,1
C=CCN=C1NC(c2ccccc2C(F)(F)F)C(C(=O)OC)=C(C)N1Cc1ccccc1C(F)(F)F (stereo not drawn),.,.,0,.,.,.
O=C1c2ccccc2C(=O)c2c([N+](=O)[O-])ccc(O)c21,-4,-5,2,37*,59,0
c1ccc(CSc2nccc(-c3ccco3)n2)cc1,-2,-4,1,43*,-4,.
Cc1cc(C(=O)CSc2nnc(C3COc4ccccc4O3)n2C)c(C)n1-c1ccc(F)cc1 (stereo not drawn),0,-4,-1,48*,-3,-1
CSc1cccc(NC(=O)C2C3C=CC4(O3)C2C(=O)N(CCN2CCOCC2)C4C(=O)NC2CCCCC2)c1 (stereo not drawn),0,-1,-1,37*,1,-1
CN1CCN(/N=C/c2ccc(-c3ccccc3)cc2)CC1,4,-5,1,79*,-3,-2
C=C(C)CNC(=S)N/N=C/c1ccc(NC(C)=O)cc1,-3,-2,4,-20,2,-2
COc1cccc(/C=N/NC(=O)c2[nH]c(C)c(C(=O)N/N=C/c3cccc(OC)c3O)c2C)c1O,-3,-8,5.0*,16,-5,13
COC(=O)C1=C(C)N(C)C(=NCc2ccc(OC)cc2)NC1c1ccc(Cl)cc1 (stereo not drawn),.,.,0,.,.,.
CC(C)c1[nH]nc2c1C(c1ccccc1)NC2=O (stereo not drawn),.,.,0,.,.,.
Fc1ccc(-n2nnc(-c3nccs3)n2)cc1,-4,-2,0,71*,4,-2
SMILES,beta cell repl,MsrA act,MsrA inhibitor,SKN-1 block,MT1-MMP act inh,DAGLB inh
O=C(COc1ccccc1)N/N=C/c1sc(=O)n(Cc2cccc(C(=O)O)c2)c1Cl,-2,-3,3,0,-4,2
CC(C)[C@@H](C)/C=C/[C@@H](C)[C@H]1CC[C@@H]2[C@]1(C)CCC1[C@]23C=C[C@]2(C[C@@H](O)CC[C@]12C)N(C(=O)Cc1ccccc1)O3 (stereo partly drawn),.,.,0,.,.,.
CCC(=O)N1CCc2cc(Br)cc(S(=O)(=O)NCc3ccco3)c21,-1,-9,.,4,3,-4
C/C(=N\NC(=O)c1ccc(O)cc1)c1cc2ccccc2o1,-3,-4,4.6*,-3,3,1
COc1ccc(S(=O)(=O)n2cccc2)c(OC)c1,-1,-2,0,-14,3,-4
O=c1cc(-c2ccccc2Cl)c2c([nH]1)CCC2,4,3,0,67*,-6,-1
CCOC(=O)C(CNc1ccc(O)cc1)NC(=O)c1ccccc1 (stereo not drawn),.,.,0,.,.,.
Nc1ccc(Cl)c(-c2nc3ncccc3o2)c1,2,-1,0,4,5,-1
CN1CCN(C(=O)/C(=C/c2ccc(F)cc2)NC(=O)c2ccccc2)CC1,-1,-2,0,3,0,0
O=C(c1ccccc1Cl)N1CCSCCS1(=O)=O,.,.,1,.,.,.
O=C(NCCO)C(=O)Nc1cc2c3c(c1)CCN3C(=O)CC2,1,-5,1,-15,0,1
COc1ccc(-c2cc(C(=O)Nc3c(C)nn(Cc4ccccc4)c3C)no2)cc1,-3,-4,0,36*,10,1
CN(C)c1ccc(N=Nc2nccs2)cc1,.,0,-1,56*,35,34
C(/C=C/c1ccccn1)=C\c1ccccc1,-3,-2,1,64*,-1,-7
CCCC(C)C(=O)Nc1ccc(S(=O)(=O)Nc2nccs2)cc1 (stereo not drawn),-2,-7,-1,-3,3,-1
N#C/C(=C\c1cccnc1)c1ccc(Br)cc1,4,-2,2,44*,-2,-2
c1cc(CNc2ccc3c(c2)OCO3)ccn1,0,-7,-1,37*,-11,0
C[C@H]1[C@H](c2ccccc2)Oc2cccc(NCCc3ccccc3)c2S(=O)(=O)N1Cc1cccc(Cl)c1,.,.,0,.,.,.
COC(=O)c1ccc(N)c2c(N)ccc(C(=O)OC)c12,.,.,1,.,.,.
COCCN(C(=O)c1ccc(-c2ccc(Cl)cc2)o1)c1c(N)n(CC(C)C)c(=O)[nH]c1=O,-3,-1,3,2,-2,2
CCc1nc2ccccc2c(C(=O)OCC(=O)N(CCOC)c2c(N)n(Cc3ccccc3)c(=O)[nH]c2=O)c1C,-2,-3,-1,41*,-18,3
COc1ccc(C2=Nn3c(nnc3-c3ccccc3OC)SC2)cc1OC1CCOC1 (stereo not drawn),-3,-2,4.6*,24,25,0
O=C(OCC(=O)c1ccc[nH]1)c1ccc([N+](=O)[O-])cc1,-3,-3,0,1,0,2
Clc1ccc(-c2nnc(-c3ccccc3Cl)o2)cc1,-3,-5,-1,62*,1,-20
CCOC(=O)C1=C(COC(=O)c2cccc(Br)c2)NC(=O)NC1C (stereo not drawn),-3,-2,-1,5,1,2
CC(c1ccco1)N(C(=O)c1cc(Cl)cc(Cl)c1)c1ccccn1 (stereo not drawn),0.0*,0,0,8,-4,-1
C#CCNC(=O)C[C@H]1C[C@@]2(C(=O)OC)C(=C[C@H](C(C)(C)C)O[C@@H]2C)N(CCc2ccc(OC)c(OC)c2)C1=O,.,.,1,.,.,.
CC(C)C[C@H]1COc2ccc(Cl)cc2S(=O)(=O)N1C[C@H](NC(=O)OC(C)(C)C)C(C)C,.,.,-1,.,.,.
